Consider 7 compounds from paper PMC8349901 (Journal of Peptide Science, 2021).

The structures appear in SMILES notation. Non-standard residues stand in square brackets, D forms with d. Residues, ends and D or L forms follow the SMILES beside them. Bip = N[C@@H](Cc1ccc(-c2ccccc2)cc1)C(=O)O

A short description of data set [1]: Negative-stain TEM of self-assembled nanoribbon morphology. In kind it is physicochemical. The settings on record: 0.2 mM peptide, 5% HFIP/water, average of at least 100 measurements; for Nanoribbon width: pH 3–4, room temperature. A digest of the protocol: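 Peptide, quantified by HPLC peak area against amino-acid-analysis-calibrated curves, dissolved in HFIP and diluted with water to 0.2 mM (5% HFIP, pH 3–4 from residual TFA). Vortexed 1 min, sonicated 5 min. Assembled sample applied to carbon-coated copper grids for 30 s, blotted, stained 2 min with 5% uranyl acetate, and water-washed. Imaged at 80 kV. Dimensions averaged over ≥100 distinct fibrils.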

Data set [2] in a line: Self-assembly kinetics by circular dichroism over 24 h. Format: physicochemical. The settings on record: CD at 0, 1, 2, 4, 12, 24 h; 0.2 mM peptide, 5% HFIP/water, 25°C. A digest of the protocol: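 Lyophilized peptide, quantified by 215-nm HPLC calibration tied to amino acid analysis, was dissolved in HFIP, then water was added (pH 3–4 from residual TFA). Solutions were vortexed for 1 min and sonicated for 5 min. Spectra were scanned from 260 to 190 nm in a 0.1-mm quartz cell with 1.0-nm step, 1.0-nm bandwidth and 3 s per step, starting immediately after preparation.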
A general note: CD spectra are sensitive to the conformation of chiral molecules.

For data set [3] the following is noted: amino acid; glycine defined as 0; higher π = more hydrophobic; cited from earlier work.

Compound `CC(=O)N[C@@H](Cc1c[nH]c2ccccc12)C(=O)N[C@@H](CCCCN)C(=O)N[C@@H](Cc1c[nH]c2ccccc12)C(=O)N[C@@H](CCC(=O)O)C(=O)N[C@@H](Cc1c[nH]c2ccccc12)C(=O)N[C@@H](CCCCN)C(=O)N[C@@H](Cc1c[nH]c2ccccc12)C(=O)N[C@@H](CCC(=O)O)C(N)=O` [Peptide 3, Ac‐(WKWE)2‐NH2] (Ac-WKWEWKWE-NH2) registered a Nanoribbon width in data set [1] of 7.3 ± 1.6 nm. Also, the “evolution of CD signal over 24 h (self-assembly kinetics)” value (shortened to “evolution of CD signal over 24 h”) in data set [2] is “occurring over 24 h”. In data set [1], `CC(=O)N[C@@H](Cc1ccccc1)C(=O)N[C@@H](CCCCN)C(=O)N[C@@H](Cc1ccccc1)C(=O)N[C@@H](CCC(=O)O)C(=O)N[C@@H](Cc1ccccc1)C(=O)N[C@@H](CCCCN)C(=O)N[C@@H](Cc1ccccc1)C(=O)N[C@@H](CCC(=O)O)C(N)=O` [Peptide 1, Ac‐(FKFE)2‐NH2] came in with a Nanoribbon width of 8.8 ± 0.8 nm. In data set [1] (left-handed helical nanoribbons), this compound registered a Helical pitch of 19.1 ± 1.3 nm. `N[C@@H](Cc1c[nH]c2ccccc12)C(=O)O` [Trp, tryptophan]: in data set [3], the “partition coefficient (π) between octanol and water relative to glycine” value was 2.25. Regarding `N[C@@H](CCc1ccccc1)C(=O)O` [Hph, homophenylalanine], in data set [3], the “partition coefficient (π) between octanol and water relative to glycine” value is reported as 2.10.

`CC(=O)N[C@@H](Cc1ccc(-c2ccccc2)cc1)C(=O)N[C@@H](CCCCN)C(=O)N[C@@H](Cc1ccccc1)C(=O)N[C@@H](CCC(=O)O)C(=O)N[C@@H](Cc1ccccc1)C(=O)N[C@@H](CCCCN)C(=O)N[C@@H](Cc1ccccc1)C(=O)N[C@@H](CCC(=O)O)C(N)=O` [Peptide 9, Ac‐BipKFEFKFE‐NH2] (Ac-[Bip]KFEFKFE-NH2) showed a Nanoribbon width in data set [1] of 2.9 ± 0.5 nm. Further, in data set [2], the “evolution of CD signal over 24 h” value is “intensified dramatically over 24 h”. For the compound `N[C@@H](Cc1ccccc1)C(=O)O` [Phe, phenylalanine], the “partition coefficient (π) between octanol and water relative to glycine” value in data set [3] was 1.79.

`CC(=O)N[C@@H](Cc1ccc(-c2ccccc2)cc1)C(=O)N[C@@H](CCCCN)C(=O)N[C@@H](Cc1ccc(-c2ccccc2)cc1)C(=O)N[C@@H](CCC(=O)O)C(=O)N[C@@H](Cc1ccc(-c2ccccc2)cc1)C(=O)N[C@@H](CCCCN)C(=O)N[C@@H](Cc1ccc(-c2ccccc2)cc1)C(=O)N[C@@H](CCC(=O)O)C(N)=O` [Peptide 6, Ac‐(BipKBipE)2‐NH2] (Ac-[Bip]K[Bip]E[Bip]K[Bip]E-NH2): the Nanoribbon width in data set [1] was determined as 5.5 ± 0.9 nm. Further, the “evolution of CD signal over 24 h” value in data set [2] is “no effect on evolution of signal intensity over time”.
